The record followed here is ChEMBL document CHEMBL2062484, “Design of barbiturate-nitrate hybrids that inhibit MMP-9 activity and secretion” (J Med Chem, 2012).

In data set [1] the target is 72 kDa type IV collagenase (Homo sapiens, UniProt P08253). The experiment in a line: Inhibition of p-aminophenylmercuric acetate stimulated human recombinant MMP-2 using (7-methoxycoumarin-4-yl)-acetyl-pro-Leu-Gly-Leu-(3-(2,4-dinitrophenyl)-L-2,3-diaminopropionyl)-Ala-Arg-NH2 as substrate after 45 mins by fluorogenic assay.
Data set [2] concerns the target Matrix metalloproteinase-9 (Homo sapiens, UniProt P14780). The data set is described as follows: Inhibition of p-aminophenylmercuric acetate stimulated human recombinant MMP-9 using (7-methoxycoumarin-4-yl)-acetyl-pro-Leu-Gly-Leu-(3-(2,4-dinitrophenyl)-L-2,3-diaminopropionyl)-Ala-Arg-NH2 as substrate after 45 mins by fluorogenic assay.
The test system of data set [3] is Caco-2. The experiment in a line: Induction of nitrite release in human Caco2 cells at 200 uM after 24 hrs by Griess assay. It is filed as functional, cell-based. The gist of the method:
(§1)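 Compounds incubated 24 h with Caco-2 monolayers at 200 or 10 μM (n = 3). Supernatant nitrite read by Griess reaction (sulfanilamide 2% plus N-1-naphthylethylenediamine) at 4 °C, 45 min shaking, A540; nitrate measured after VCl3 reduction. Quantified against sodium nitrite/nitrate standards 3−200 μM; NOx = nitrite + nitrate.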

The test system of data set [4] is Caco-2. The data set is described as follows: Induction of nitrate release in human Caco2 cells at 200 uM after 24 hrs by Griess assay. It is filed as functional, cell-based. The gist of the method:
as §1
On the technique in general: The Griess reaction detects nitrite, a stable product of nitric oxide.

Data set [5] deals with HT-1080. The data set is described as follows: Inhibition of PMA-stimulated MMP-9 secretion in human HT1080 cells at 100 uM after 24 hrs by gelatin zymography. The data set is classed as functional. The gist of the method:
(§2)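 HT1080 at ~75% confluence switched to serum-free medium, pretreated 3 h with compound (100 μM; DMSO ≤0.1%), then PMA 10 μM for 24 h at 37 °C. Cleared supernatants loaded at equal protein on 2% gelatin SDS-PAGE, Triton washed, developed 48 h at 37 °C in Tris pH 7.5/CaCl2 buffer, Coomassie stained; gelatinolytic bands quantified by densitometry relative to stimulated control.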

The test system of data set [6] is HT-1080. The data set is described as follows: Inhibition of PMA-stimulated MMP-2 secretion in human HT1080 cells at 100 uM after 24 hrs by gelatin zymography. It is filed as functional, cell-based. The gist of the method: as §2
The nature of data set [7]: Cytotoxicity against human Caco2 cells assessed as cell viability after 24 hrs by MTT assay. It is filed as cell-based. To be noted: Caco-2 cells. The method in brief: (§3)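 Cells seeded (Caco-2 8 × 10³/well, HT1080 12 × 10⁴/well), grown to 70% confluence, serum-starved 1 h, then exposed to compound at 0.1−200 μM (eight levels) serum-free for 24 h. MTT 0.5 mg/mL for 3 h at 37 °C, formazan dissolved in DMSO, OD 540 nm; viability as % of untreated. CC50 from sigmoidal fits; three experiments, triplicate wells.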
(In general: Tetrazolium dyes change colour on reduction, which living cells bring about.)

Data set [8] can be described thus: Cytotoxicity against human HT1080 cells assessed as cell viability after 24 hrs by MTT assay. It is filed as cell-based. Particulars: HT-1080 cells. The gist of the method:
as §3

Data set [9] in a line: Cytotoxicity against human Caco2 cells assessed as inhibition of cell viability at 200 uM after 24 hrs by MTT assay. The data set is classed as cell-based. To be noted: Caco-2 cells, read-out: INH. The gist of the method:
as §3

Data set [10] relates to Caco-2. The data set is described as follows: Induction of apoptosis in human Caco2 cells assessed as increase in apoptotic cell population at 10 uM after 24 hrs by Annexin V FITC staining based flow cytometry. To be noted: caco-2, 24 h. The method in brief: (§4)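 Cells at 80% confluence in T25 flasks treated 24 h serum-free with compound (10 μM); vehicle-only controls. Cells washed in Hepes pH 7.4/NaCl/CaCl2 binding buffer, double-stained with Annexin V-FITC and propidium iodide 15 min at room temperature in dark, read by flow cytometry within 5 min; expressed as % of control fluorescence.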
A general note: In flow cytometry, cells or beads pass a laser one at a time.

Data set [11] has as its system Caco-2. The experiment in a line: Induction of apoptosis in human Caco2 cells assessed as increase in necrotic cell population at 10 uM after 24 hrs by Annexin V FITC staining based flow cytometry. Particulars: caco-2, 24 h. The method in brief:
as §4

Data set [12] has as its system HT-1080. The data set is described as follows: Induction of apoptosis in human HT1080 cells assessed as increase in apoptotic cell population at 10 uM after 24 hrs by Annexin V FITC staining based flow cytometry. Particulars: ht-1080, 24 h. The gist of the method: as §4
In data set [13] the test system is HT-1080. The experiment in a line: Induction of apoptosis in human HT1080 cells assessed as increase in necrotic cell population at 10 uM after 24 hrs by Annexin V FITC staining based flow cytometry. To be noted: ht-1080, 24 h. The gist of the method: as §4
The test system of data set [14] is Caco-2. The experiment in a line: Inhibition of IL1beta/TNFalpha-stimulated MMP-9 secretion in human Caco2 cells at 10 uM after 24 hrs by densitometric analysis. The data set is classed as functional, cell-based. The gist of the method:
(§5)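 Near-confluent (~75%) Caco-2 switched to serum-free medium, pretreated 30 min with compound (10 μM, DMSO <1%), then TNF-α and IL-1β 10 ng/mL for 24 h at 37 °C. Cleared supernatants normalized by Bradford protein, run on 2% gelatin SDS-PAGE, Triton washed, developed 48 h at 37 °C in Tris pH 7.5/CaCl2 buffer, Coomassie stained; lysis bands quantified by densitometry as % of cytokine-only control.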

Data set [15] deals with Caco-2. The data set is described as follows: Inhibition of IL1beta/TNFalpha-stimulated MMP-2 secretion in human Caco2 cells at 10 uM after 24 hrs by densitometric analysis. It is filed as functional, cell-based. The method in brief:
as §5

Data set [16] concerns Caco-2. The data set is described as follows: Inhibition of PMA-stimulated human Caco2 cells migration through matrigel membrane at 10 uM after 48 hrs by light microscopic analysis. The data set is classed as functional. To be noted: Caco-2, 48 h. The method in brief: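 Matrigel-coated invasion chamber inserts, 8 μm pore membrane, 0.5 mL of 2 × 10⁵ Caco-2 cells/mL; stimulated with HGF (100 or 500 ng/mL) or PMA (10 μM) with compound (100 nM or 10 μM); 48 h invasion at 37 °C, 5% CO2. Non-invading cells swabbed off, lower-surface cells Diff-Quik stained and counted by light microscopy; normalized to stimulated control; duplicates.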

Active and inactive are the calls of the source. No cut-off for these calls is given here. Where only a bound is given, the exact number is not on record here.

Sequence of 72 kDa type IV collagenase (P08253 whole entry): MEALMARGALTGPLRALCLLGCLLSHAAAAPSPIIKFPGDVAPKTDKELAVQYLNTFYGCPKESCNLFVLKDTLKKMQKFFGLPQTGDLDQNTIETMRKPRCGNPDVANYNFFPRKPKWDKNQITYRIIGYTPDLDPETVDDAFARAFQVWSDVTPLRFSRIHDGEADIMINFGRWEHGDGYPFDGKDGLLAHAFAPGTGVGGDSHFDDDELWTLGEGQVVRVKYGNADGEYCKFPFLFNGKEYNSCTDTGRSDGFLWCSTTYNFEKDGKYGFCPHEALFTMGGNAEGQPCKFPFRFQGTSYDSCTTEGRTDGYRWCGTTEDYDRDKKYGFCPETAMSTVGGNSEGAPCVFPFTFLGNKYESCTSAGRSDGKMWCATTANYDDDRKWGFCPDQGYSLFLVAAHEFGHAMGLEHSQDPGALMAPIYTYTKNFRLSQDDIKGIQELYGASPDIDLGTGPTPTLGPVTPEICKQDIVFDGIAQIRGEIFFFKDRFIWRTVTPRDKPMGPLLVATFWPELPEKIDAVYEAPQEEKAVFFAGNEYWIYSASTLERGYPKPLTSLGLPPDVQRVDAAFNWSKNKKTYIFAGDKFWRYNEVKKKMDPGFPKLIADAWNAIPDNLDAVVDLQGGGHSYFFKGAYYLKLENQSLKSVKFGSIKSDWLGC
Sequence of Matrix metalloproteinase-9 (P14780 whole entry): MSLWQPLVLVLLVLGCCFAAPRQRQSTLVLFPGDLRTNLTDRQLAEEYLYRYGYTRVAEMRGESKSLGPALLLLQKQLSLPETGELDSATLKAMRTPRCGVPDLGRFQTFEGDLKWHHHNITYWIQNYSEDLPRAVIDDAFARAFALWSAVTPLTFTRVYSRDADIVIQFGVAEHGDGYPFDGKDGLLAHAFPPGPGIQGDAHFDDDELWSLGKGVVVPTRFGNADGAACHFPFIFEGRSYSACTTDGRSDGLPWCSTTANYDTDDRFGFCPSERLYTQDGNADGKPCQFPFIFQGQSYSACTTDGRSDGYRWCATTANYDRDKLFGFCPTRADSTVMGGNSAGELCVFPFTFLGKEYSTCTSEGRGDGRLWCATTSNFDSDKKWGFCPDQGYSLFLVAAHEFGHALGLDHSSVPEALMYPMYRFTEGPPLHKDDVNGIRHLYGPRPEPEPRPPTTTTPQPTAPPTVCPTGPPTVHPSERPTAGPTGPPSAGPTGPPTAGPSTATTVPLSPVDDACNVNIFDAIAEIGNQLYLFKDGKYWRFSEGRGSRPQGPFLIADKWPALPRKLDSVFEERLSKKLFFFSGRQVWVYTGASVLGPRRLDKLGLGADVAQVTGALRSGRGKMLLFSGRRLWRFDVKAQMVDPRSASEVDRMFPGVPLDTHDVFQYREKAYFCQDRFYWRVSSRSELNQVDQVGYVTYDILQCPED

As to `O=C1NC(=O)C(c2ccc(Oc3ccccc3)cc2)(N2CCC(CCO[N+](=O)[O-])CC2)C(=O)N1`, the IC50 (usually the concentration that inhibits the measured activity by half) in data set [1] was 158 nM; in data set [2], 152 nM. Also, the result in [3] and in data set [4] was Active. Besides, the inhibition result in data set [5], in [6] and in [14] was “Active” in each case. Also, the CC50 (commonly the concentration that lowers cell viability or growth by half) at 24 h was greater than 200000 nM in data set [7] and 78700 nM in [8]. Also, in [9], the cytotoxicity at 24 h, 200 µM came to 100%. The Activity entry in [10], in data set [11], in data set [12] and in data set [13] was “Non-toxic” each time. Moreover, the inhibition (usually the change of the read-out against control, counted positive when it falls) in data set [15] is “inactive”. The same compound had an inhibition at 10 µM in data set [16] of 44.5%.
